Shown are actives, neighbours in structure and some others; about 5.8% of the full set was active somewhere.
Pyk2 oligo antag: antagonists of Pyk2 self-association, primary screen, Q293 cells, FERM NanoBiT luminescence, HTS; z-score (the deposit names both 25 µM and 10 µM); AID 1347419, 2020; stronger effect = lower value; actives 0.83% (n = 99,000); Protein-tyrosine kinase 2-beta (Homo sapiens), Q14289;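 active means Z-score of -3 or lower, scaled per plate to the spread of control and sample wells; inactive means z-score above -3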;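 further: negative z-score means lost luminescence so less FERM oligomerization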
PLK1 PBD inh: Plk1 polo box domain binding inhibitors, primary screen, biochemical, fluorescence polarization; Plk1 PBD phosphopeptide binding; inhibition, %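 (tested at about 20 µM)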; actives 0.13% (n = 97,000); in the data active means inhibition above about 34%, passing the limit was not always enough
HIV Rev-RRE inh: HIV-1 Rev-RRE binding inhibitors, primary screen, biochemical, FRET, protein-RNA interaction. P05866. Rev peptide-RRE RNA binding. inhibition, % at 8 µM. actives 0.79% (n = 97,000). AID 704, 2007;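 active means inhibition above the screen-wide mean plus 3 SD, cut at about 35% in these data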;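 further: 0% = median DMSO wells and 100% = median Neomycin B control wells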
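Assay system: labelled RRE RNA duplex and labelled Rev peptide / Medium: HEPES pH 7.5 salt buffer with EDTA / Reagent: labelled Rev peptide / Schedule: 5 + 15 min at 25 °C / Signal: FRET, excitation 480 nm, emission 540 nm donor and 671 nm acceptor / Benchmarks: DMSO and neomycin B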
Cav32 inh: Cav3.2 calcium influx blockers – cell-based, Fluo-4 calcium fluorescence, FDSS, MLSMR library, primary screen | Cav3.2-expressing cells; stronger effect = lower value | B-score at 10 µM | actives 4% (n = 100,000) | AID 449739, 2010;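 active means single-dose well whose peak fluorescence ratio is a statistical outlier from its plate by either plate-standardised score or position-corrected B-score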
PLK1 inh: human PLK1 kinase inhibitors, primary screen, biochemical, TR-FRET; recombinant PLK1 kinase, TR-FRET peptide phosphorylation; inhibition, % at 10 µM; actives 0.53% (n = 97,000); Serine/threonine-protein kinase PLK1 (Homo sapiens), P53350;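 active means inhibition of 50% or more in the single-concentration screen; inactive means inhibition below 50%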;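 further: 0% = DMSO max control and 100% = H-89 dihydrochloride min control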
FAK inh: FAK kinase inhibitors, primary screen, biochemical. Focal adhesion kinase 1 (Homo sapiens), Q05397. biochemical FAK kinase activity assay. inhibition, %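 (tested at 7 µM)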. actives 0.84% (n = 97,000). AID 727, 2007; in the data active means inhibition above about 19%;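 further: 0% = DMSO and 100% = reference compound high control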
* = called active by the depositor; nt = no result shown; [ ] = remark or other dose.

SMILES	Pyk2 oligo antag	PLK1 PBD inh	HIV Rev-RRE inh	Cav32 inh	PLK1 inh	FAK inh
Fc1ccc(OCCOCCNCC2CCCO2)cc1 (stereo unspecified)	-0.61	-25	5	-0.35	-8	1
CCOc1ccc(S(=O)(=O)NCCC(=O)OC(C)C(=O)N2CCc3ccccc32)cc1 (stereo unspecified)	1.2	9	6	-4.6*	-1	1
CCCC(=O)Nc1nnc(Sc2ccc(N(C)C)cc2)s1	0.57	-3	4	-0.0082	-5	7
CS(=O)(=O)N1CCC(C(=O)N2CCC(Cc3ccccc3)CC2)CC1	-1.4	4	5	0.18	-11	0
C=CCn1c(Cc2cccs2)nnc1SC/C=C/c1ccccc1	-0.11	10	8	-1.8	-8	-2
O=C(CN1C2CCC1CC(NC(=O)Nc1ccccc1)C2)NCc1ccco1 (stereo unspecified)	1	-20	-7	1.2	-1	2
Cc1csc(NC(=O)CSc2nc(C(C)C)nc3c2c(=O)n(C)c(=O)n3C)n1	nt	12	8	-3	66*	-2
O=C(COc1cccc2ccccc12)NNC(=O)C1CCCO1 (stereo unspecified)	0.6	6	10	-0.9	-3	-1
O=C1CN(C(=O)COC(=O)c2ccccc2NCc2ccco2)c2ccccc2N1	-0.04	-1	9	-3.8*	-8	0
O=C(c1cc2sccc2n1Cc1ccccc1)N1CCCc2ccccc21	-2.1	-23	12	-6.8*	-3	1
CCOC(=O)N1CCN(C(=O)CSc2nnc(COc3ccc(Cl)cc3)o2)CC1	nt	nt	nt	-3.2*	nt	nt
CCOC(=O)C1CCN(c2nc3ccccc3nc2C(C#N)C(=O)OC(C)COC)CC1 (stereo unspecified)	-3	nt	nt	-4.4*	nt	nt
Cc1cccc(-c2nc(CS(=O)CC(=O)NCc3cccs3)c(C)o2)c1 (stereo unspecified)	nt	9	6	-0.37	-11	8
CCOC(=O)c1ccc(NS(=O)(=O)N2CCCCCC2)cc1	-3.1*	-12	10	-3.6	-13	0
O=C(CN(Cc1ccccc1)S(=O)(=O)c1ccc2c(c1)OCCO2)N/N=C/c1ccc(F)cc1	-1.6	26	-1	nt	1	-8
COc1cc(NC(=O)Cn2nc(C(F)(F)F)c3c2CCCC3)cc(OC)c1OC	-0.16	-6	6	-3.6	-5	0
O=S(=O)(c1cc(Cl)ccc1Cl)N1CC2CCCN2c2ccc(C(F)(F)F)cc21 (stereo unspecified)	-0.67	-13	17	-1.6	-6	1
CCN(CC)c1ccc(C=C2C(=O)OC(C)(C(C)(C)C)OC2=O)cc1 (stereo unspecified)	nt	nt	nt	nt	-9	nt
Cc1cc(C)c(S(=O)(=O)N2CCCCC2)c(C)c1N(C)S(=O)(=O)c1ccccc1	-2	0	13	-4.3*	-21	2
Cc1cc(OC(=O)c2ccc(Cl)cc2Cl)nc(C)n1	-0.05	0	5	3	-4	0
O=C(C1CC1)N1CCc2cc(Br)cc(S(=O)(=O)NCC3COc4ccccc4O3)c21 (stereo unspecified)	-0.51	nt	nt	-4.1*	nt	nt
O=C(NC1CCCCC1)C(c1cccs1)N(Cc1cccs1)C(=O)c1cccs1 (stereo unspecified)	-3.9*	-23	6	-5.3*	-15	1
CC(C)c1ccc(C(=O)CC2(O)C(=O)N(CN3CCOCC3)c3ccccc32)cc1 (stereo unspecified)	1	-2	4	-5.8*	-2	9
COC(=O)c1ccccc1NC(=O)CSc1nc(NC(=O)c2ccccc2)c2c(C)c(C)oc2n1	0.33	-17	2	-4.9*	-7	-6
CCCc1cc(=O)oc2c3c(c4c(c12)OC(C)(C)C=C4)OC(C)C(C)C3O (stereo unspecified)	nt	nt	nt	-6.8*	nt	nt
SMILES	Pyk2 oligo antag	PLK1 PBD inh	HIV Rev-RRE inh	Cav32 inh	PLK1 inh	FAK inh
Cc1oc(C)c2c(=O)ccc3c(c12)OC(N)=C(C#N)C3c1ccccc1 (stereo unspecified)	0.15	-151	60*	nt	-4	6
COc1ccc(OCCSc2ncn[nH]2)cc1	1	3	7	0.31	-12	-2
O=C(CN1CCN(S(=O)(=O)c2ccc(F)cc2)CC1)Nc1ccc(Cl)c(C(F)(F)F)c1	0.04	22	13	nt	5	5
CSc1nsc(SC)c1NC(=O)OCC1CCCO1 (stereo unspecified)	0.94	-9	1	0.12	-9	1
COc1ccc(/C=N/NC(=O)CO/N=C(\C)c2cccs2)cc1	0.64	-6	3	-0.46	-12	1
O=C(CSc1nnc(Cn2nnc3ccccc32)o1)N(Cc1ccc(F)cc1)c1ccccc1	-1.3	13	9	-2.3	-12	-1
Cc1ccc(-c2noc(CN(C(=O)CCCCCN3C(=O)c4ccccc4C3=O)C(C)C)n2)cc1	0.26	-6	0	-4.8*	-10	0
CCOC(=O)c1cnn(-c2c(Cc3ccccc3)c(C)nc3c(-c4ccccc4)c(C)nn23)c1N	-4*	-22	2	-0.35	-7	-1
CC(C)(C)n1nc2c(c1NC(=O)COc1ccc(Cl)cc1)CSC2	0.52	-13	-3	-4.4*	-3	0
COC(=O)C1=C(N)c2ccccc2C1(C#N)c1ccccc1 (stereo unspecified)	-2.7	12	8	-9*	-6	3
CC(Nc1ccccc1)C(=O)Nc1ccc(F)cc1 (stereo unspecified)	-0.87	-19	3	0.77	-11	1
Cc1ccccc1NC(=O)/C(=C/c1ccccc1)c1ccccc1	-1.7	-24	16	-4.8*	-2	4
Cc1ccc(-c2nc(CS(=O)(=O)CC(=O)N3CC(C)CC(C)C3)c(C)o2)cc1 (stereo unspecified)	nt	nt	nt	-3.9	nt	nt
Cc1cccc(C)c1NC(=O)/C(=C/c1ccco1)c1ccccc1	-0.81	-13	-3	-8.6*	-13	1
Cc1ccc(Cn2c(Cc3ccccc3)nc3ccccc32)cc1	-1.1	26	12	-5*	-11	10
COc1cc(C(=O)Nc2cc(Cl)ccc2C)c(-n2cnnn2)cc1OC	0.92	5	6	0.087	-9	1
CCc1nc(Nc2ccc3c(c2)OCCO3)c2oc3ccccc3c2n1	-3.4*	8	11	-0.8	-5	0

Screens from PubChem.
